DENV2 CPE: DENV2-induced cell death inhibition; CPE inhibition, % at 9.99 µM; hit rate 1.7% among 350,000; AID 651640; DENV2-infected cells, cytopathic effect rescue, plate reader; in the data active = CPE inhibition above about 20%, passing the limit was not always enough; tested in BHK-21 cells;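 note: 0% = median of neutral control wells and 100% = median of positive control wells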
miR122 inh: miR-122 inhibition in Huh7 cells. Huh7 miR-122 Renilla luciferase sensor, 48 h; neutral wells = 0, positive control = 100. activation (reporter increase), % at 12.5 µM. hit rate 0.3% among 340,000. AID 602342;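 active = mean replicate activation score at least 90 and every replicate individually at or above 90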;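 note: higher luciferase means less miR-122 activity so hits act as miR-122 inhibitors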
F508del corr: CFTR F508del correction in bronchial cells | CFBE cells, YFP halide quenching; stimulated with forskolin plus potentiator P3; % fluorescence drop versus neutral controls | activity (quench increase), % at 7.58 µM | hit rate 0.36% among 350,000;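 active = mean added fluorescence quench of at least 8% versus neutral control, with both replicates also reaching 8%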;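 note: cells transiently co-express mutant CFTR-F508del with the halide-sensitive YFP; corrector assay measuring rescue of mutant channel to the surface after 24 h compound exposure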
ERAP1 inh: inhibitors of human ERAP1 aminopeptidase; recombinant ERAP1, Leu-AMC fluorescence, 60 min; inhibition, % at 10.7 µM; hit rate 0.15% among 340,000;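 active = mean replicate inhibition of at least 30%, or all replicates individually reaching that 30% level; inactive = mean below 30% and not every replicate reaching it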;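 note: 0% = neutral control wells and 100% = L-leucinethiol positive control wells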
Target sequence (Q9NZ08 whole entry, looked up): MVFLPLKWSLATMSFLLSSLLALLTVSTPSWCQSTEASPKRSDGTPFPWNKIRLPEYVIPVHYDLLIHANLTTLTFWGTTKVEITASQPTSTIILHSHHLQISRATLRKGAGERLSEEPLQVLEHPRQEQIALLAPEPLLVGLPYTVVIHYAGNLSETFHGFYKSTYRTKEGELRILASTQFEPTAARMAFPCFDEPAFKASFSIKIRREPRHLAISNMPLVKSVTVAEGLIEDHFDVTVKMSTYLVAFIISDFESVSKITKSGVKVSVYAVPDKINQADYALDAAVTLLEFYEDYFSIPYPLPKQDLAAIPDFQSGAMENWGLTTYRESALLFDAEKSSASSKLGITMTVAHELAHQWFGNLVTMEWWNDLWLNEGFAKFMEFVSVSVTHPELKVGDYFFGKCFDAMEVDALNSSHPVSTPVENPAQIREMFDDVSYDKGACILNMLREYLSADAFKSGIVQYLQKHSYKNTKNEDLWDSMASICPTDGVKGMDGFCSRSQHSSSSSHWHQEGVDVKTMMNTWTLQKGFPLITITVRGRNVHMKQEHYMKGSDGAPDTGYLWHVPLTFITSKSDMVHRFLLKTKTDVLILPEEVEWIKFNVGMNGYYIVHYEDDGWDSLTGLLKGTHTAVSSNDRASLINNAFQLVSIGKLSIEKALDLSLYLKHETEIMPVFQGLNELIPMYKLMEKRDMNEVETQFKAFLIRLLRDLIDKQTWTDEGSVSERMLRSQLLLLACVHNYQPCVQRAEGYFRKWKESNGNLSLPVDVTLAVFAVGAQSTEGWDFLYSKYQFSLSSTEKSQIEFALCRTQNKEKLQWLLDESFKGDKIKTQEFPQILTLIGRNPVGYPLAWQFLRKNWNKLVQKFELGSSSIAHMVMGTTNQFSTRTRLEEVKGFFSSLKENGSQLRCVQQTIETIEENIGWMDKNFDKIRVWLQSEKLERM
E-selectin induc: induces E-selectin expression in human endothelial cells | activation, % at 7.58 µM | hit rate 0.37% among 260,000 | AID 686992 | HUVEC E-selectin immunofluorescence imaging; normalized: neutral wells 0, TNF-alpha wells 100;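 active = mean E-selectin-positive cell signal at least 10% of the positive control, reached in at least 60% of replicates, without over 20% cell loss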
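Test system: HUVEC | Signal: Immunofluorescence imaging | Read-out: Percent E-selectin-positive cells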
GSIS activator: GLuc luminescence reporter in INS-1E cells, primary screen for activators of glucose-dependent secretion of insulin; INS-1E GLuc reporter insulin secretion, 2-3 h; activation, % at 16.6 µM; hit rate 0.61% among 370,000;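 active = lowest replicate activation of at least 40%, so every replicate reaches that level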;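 note: 0% = median of neutral control wells and 100% = median of IBMX positive control wells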
The depositor's hits bear a star; ? = inconclusive; nt = no result shown; [ ] = another dose, or the depositor's remark. An excerpt weighted towards active compounds, which were near 2.6% of everything screened.

SMILES | DENV2 CPE | miR122 inh | F508del corr | ERAP1 inh | E-selectin induc | GSIS activator
O=CNc1cc(-c2ccc(C(=O)NC3CC3)cc2)cn2c(-c3ccccc3)cnc12 | ? | 1.8 | 13.7* | -2.8 | 0.7 | -4.9
O=C(C[C@H]1C=C[C@H](NC(=O)Cc2ccccn2)[C@@H](CO)O1)NCCc1ccncc1 | 23.2* | nt | -1.1 | -2.7 | 0.4 | 1.9
C[C@H](CO)N1C[C@H](C)[C@@H](CN(C)S(=O)(=O)c2cn(C)cn2)Oc2cc(C3=CCCC3)ccc2S1(=O)=O | -10.6 | -2.4[16.7 µM] | 0.3 | 2.1 | 0.7 | -5.2
CCN(CCO)Cc1csc2cc(C)ccc12 | ? | nt | 3.2 | -0.3 | 1.2 | 47.2*
Nc1ccc(-c2cc3ccccc3c(=O)o2)cc1 | 67.5* | -5.8 | -1.5 | -2.4 | nt | 5.6
Cc1noc(C)c1NC(=O)Nc1ccc2c(c1)C(=O)N([C@@H](C)CO)C[C@H](C)[C@@H](CN(C)Cc1ccccc1)O2 | 29.1* | 1.6[16.7 µM] | -1.4 | 3.3 | 0.1 | 12.7
COc1cc2ccccc2cc1C(=O)N1CCN(C(C)=O)CC1 | 2.3 | nt | 0.8 | 2.6 | nt | 8.2
COc1cccc(CNC(=O)C[C@H]2CC[C@H](NC(=O)C3CCC3)[C@H](CO)O2)c1 | -7.4 | nt | -1.4 | -4.0 | -1.7 | 15.7
COc1cccc(Nc2nc(-c3sc(NC(=O)CC(C)C)nc3C)cs2)c1 | ? | 0.0 | 3.7 | 1.1 | nt | nt
CCNC(=O)[C@H]1[C@H](CO)[C@H]2Cn3c(ccc(-c4ccccc4)c3=O)[C@H]2N1C(=O)C1CCCC1 | -12.3 | -1.2[16.7 µM] | -0.2 | 2.8 | -0.7 | 3.5
O=C(N[C@H]1CC[C@@H](CCNS(=O)(=O)c2ccc(F)cc2)O[C@H]1CO)C1CCCC1 | 21.4* | 18.7[16.7 µM] | -0.4 | -0.6 | -0.9 | 13.2
Cc1ccc(-c2ccc3c(c2)O[C@H](CN(C)C(=O)Nc2ccc(C(F)(F)F)cc2)[C@@H](C)CN([C@@H](C)CO)S3(=O)=O)cc1 | 16.8 | 45.0[16.7 µM] | 8.7* | -1.2 | 0.2 | -1.6
O=C(Nc1ccccc1)N1C[C@H]2[C@@H](c3ccccc31)[C@H](CO)N2Cc1ccccc1 | 56.9* | 0.0[16.7 µM] | -2.2 | -1.9 | 0.1 | -4.6
CO[C@H]1CN(C)C(=O)c2ccc(NC(=O)c3ccc(F)cc3)cc2OC[C@H](C)N(C(C)=O)C[C@H]1C | nt | nt | -0.4 | nt | -0.1 | 2.9
O=C([C@H]1N[C@H]2c3ccc(-c4ccccc4F)c(=O)n3C[C@H]2[C@@H]1CO)N1CCc2ccccc2C1 | 1.2 | nt | nt | 1.3 | -0.5 | 3.8
O=C(NCc1ccccn1)c1n[nH]c(=O)c2ccccc12 | 3.9 | -3.7 | 8.6* | nt | -0.3 | 32.3
Cc1cccc(OC(C)C(=O)N/N=C\c2ccncc2)c1 (stereo unspecified) | 19.9 | -2.4 | 1.7 | 1.8 | 372.3* | -5.4
C[C@H]1CN([C@@H](C)CO)C(=O)c2cc(-c3ccccc3F)cnc2O[C@H]1CN(C)C(=O)c1cnccn1 | 2.9 | 6.5[16.7 µM] | -6.2 | -2.7 | 1.4 | 20.5
COCC(=O)N(C)C[C@H]1Oc2cc(-c3ccccc3)ccc2S(=O)(=O)N([C@H](C)CO)C[C@@H]1C | 23.3 | 2.1[16.7 µM] | -1.4 | -1.1 | 0.2 | 5.2
O=c1[nH]c(/C=C/c2cccc([N+](=O)[O-])c2)c([N+](=O)[O-])c(=O)[nH]1 | -2.2 | -2.9 | 0.5 | -12.1 | nt | nt
CCC(=O)N1C[C@H](C)[C@H](OC)CN(C)C(=O)c2ccc(NC(=O)Nc3ccc(Cl)cc3)cc2OC[C@@H]1C | nt | nt | -5.1 | nt | 0.5 | -28.8
C[C@@H]1CCCCO[C@@H](CN(C)C(=O)Nc2ccc(F)cc2)[C@H](C)CN([C@H](C)CO)C(=O)c2cc(NS(=O)(=O)c3cn(C)cn3)ccc2O1 | -2.0 | 1.3[16.7 µM] | 1.9 | 5.8 | 0.3 | -5.7
Cc1ccc(C)c(S(=O)(=O)Nc2cc3c4c(c2)CCC(=O)N4CCC3)c1 | -1.2 | 217.9* | 0.9 | 0.8 | nt | 21.4
CC(OC(=O)c1ccc(Cl)nc1)C(=O)NC(C)(C)C (stereo unspecified) | -8.7 | -7.2 | 10.2* | -2.4 | nt | 0.8
C=CCN(C(=O)c1csnn1)C(C(=O)NC1CCCC1)c1ccc(Cl)cc1 (stereo unspecified) | 1.1 | nt | 1.6 | 1.5 | nt | -7.7
O=C(Nc1ccc([N+](=O)[O-])cc1NC(=O)c1ccccc1)c1ccccc1 | 0.9 | 3.8 | 2.4 | 0.9 | 1.3 | 84.8*
